Read-outs that look alike come from different tables or passages of the source.
Tests used:
healthy subjects [1] = settings: cited from earlier work
healthy subjects [2] = assay: Multiple ascending dose; assay type: in vivo, human
[3] = cited from earlier work; for t1/2: mean ± SD
healthy subjects [4] = settings: febuxostat multiple 80 mg once-daily doses after a high-fat meal; cited from earlier work
rat = settings: preclinical studies, no reference given; cited from earlier work
healthy subjects [5] = assay: Safety and tolerability evaluation; assay type: in vivo, human
Procedure, shortened: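 The single-dose part covered 10–600 mg; the multiple-dose part gave 100–800 mg orally once daily for 7 days after an overnight fast, with 8 active subjects per dose group. Adverse events came from a questionnaire or spontaneous reports. Renal toxicity was assessed with a NGAL test.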

XO enzyme = settings: in vitro; ref data on file at LG Life Sciences; cited from earlier work
liver microsome = settings: in vitro liver microsome study; preclinical, no reference given; cited from earlier work
XO = XO (Homo sapiens, UniProt P47989); assay: PK/PD relationship, Emax model; assay type: in vivo
Sequence of XO (P47989 whole entry): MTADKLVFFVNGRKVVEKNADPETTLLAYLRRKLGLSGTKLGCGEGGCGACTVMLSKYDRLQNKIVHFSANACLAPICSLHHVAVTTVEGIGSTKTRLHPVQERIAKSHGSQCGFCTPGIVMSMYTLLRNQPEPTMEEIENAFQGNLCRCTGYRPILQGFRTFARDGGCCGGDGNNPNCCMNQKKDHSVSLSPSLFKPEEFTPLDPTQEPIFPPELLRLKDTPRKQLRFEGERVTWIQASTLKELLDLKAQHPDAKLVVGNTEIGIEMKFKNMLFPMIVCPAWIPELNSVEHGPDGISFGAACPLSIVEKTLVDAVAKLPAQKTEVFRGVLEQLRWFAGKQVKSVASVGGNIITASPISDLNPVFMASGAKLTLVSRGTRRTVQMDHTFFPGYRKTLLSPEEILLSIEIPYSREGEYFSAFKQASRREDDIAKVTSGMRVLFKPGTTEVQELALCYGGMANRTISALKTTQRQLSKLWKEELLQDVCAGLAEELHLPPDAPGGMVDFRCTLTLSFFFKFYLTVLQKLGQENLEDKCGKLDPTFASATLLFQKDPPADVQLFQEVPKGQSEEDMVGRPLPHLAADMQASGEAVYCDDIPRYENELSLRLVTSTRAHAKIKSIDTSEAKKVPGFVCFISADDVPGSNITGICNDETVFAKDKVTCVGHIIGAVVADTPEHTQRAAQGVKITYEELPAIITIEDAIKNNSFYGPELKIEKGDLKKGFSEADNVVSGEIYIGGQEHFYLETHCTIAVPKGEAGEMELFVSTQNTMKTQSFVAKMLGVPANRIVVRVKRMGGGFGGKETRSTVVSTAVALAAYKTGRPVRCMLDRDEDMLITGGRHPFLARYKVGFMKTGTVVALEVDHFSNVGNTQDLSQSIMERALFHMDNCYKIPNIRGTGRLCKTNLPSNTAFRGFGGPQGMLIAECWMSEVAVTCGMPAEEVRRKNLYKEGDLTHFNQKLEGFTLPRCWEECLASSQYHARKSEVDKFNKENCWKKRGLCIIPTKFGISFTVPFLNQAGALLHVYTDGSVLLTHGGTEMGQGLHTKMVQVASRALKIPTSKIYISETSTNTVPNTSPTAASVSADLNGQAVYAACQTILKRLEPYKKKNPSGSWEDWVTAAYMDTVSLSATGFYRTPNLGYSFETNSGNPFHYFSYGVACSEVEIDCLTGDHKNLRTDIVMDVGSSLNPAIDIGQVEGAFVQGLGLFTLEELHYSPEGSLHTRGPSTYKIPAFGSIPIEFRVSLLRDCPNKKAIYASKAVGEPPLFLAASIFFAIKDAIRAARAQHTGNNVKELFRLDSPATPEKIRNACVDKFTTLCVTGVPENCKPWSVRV

CYP isoenzymes = settings: incubated with CYP isoenzymes; preclinical, no reference given; cited from earlier work
dog = settings: preclinical studies, no reference given; cited from earlier work
healthy subjects [6] = assay: Single ascending dose; assay type: in vivo, human; settings: for Change in Cmean,24 of serum uric acid from baseline: Day 1, mean (SD), n=8
Procedure, shortened: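 Healthy volunteers got a single oral dose on day 1, fasted, with placebo on day -1 for baseline and standardized meals. Serial blood was taken on days -1 and 1; aliquots were stored at -70°C. Serum uric acid, xanthine and hypoxanthine were measured by a validated assay. Cmean,24 = noncompartmental AUC0–24/24, as % change from baseline. Urinary Ae = urine volume × concentration.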

SUA = settings: in vivo study; ref data on file at LG Life Sciences; cited from earlier work
[7] = SAD study incl. food effect: pharmacokinetics of LC350189 in plasma and urine; assay type: in vivo, human
[8] = 200 mg, fed (high-fat diet) vs fasting

Cc1nc(-c2ccc(OCC(C)C)c(C#N)c2)sc1C(=O)O [Febuxostat, febuxostat]
Maximum percentage decrease from baseline in Cmean,24 (healthy subjects [1]; febuxostat 40 mg dose group): ~ 40%
Maximum percentage decrease from baseline in Cmean,24 (healthy subjects [1]; febuxostat 90 mg dose group): 60%
Inhibition of the enzyme (XO), Emax (healthy subjects [1]; febuxostat): 81.4%
Allergic reaction, subjects (healthy subjects [1]; previous febuxostat multiple-dose study): six out of 118 subjects
Maximum percentage decrease from baseline in Cmean,24 for SUA (healthy subjects [2]; febuxostat group (80 mg once daily for 7 days)): 58.8%
t1/2 ([3]; febuxostat 40 mg): 10.3 ± 7.4 h
t1/2 ([3]; febuxostat 70 mg): 12.5 ± 7.7 h
Tmax ([3]; febuxostat): ~ 1 hour
Change by food in the percentage decrease in SUA concentration (healthy subjects [4]): no clinically significant change
Change of AUC by food (healthy subjects [4]): slight decrease

CC(C)n1cc(C#N)c2cc(-n3cc(C(=O)O)cn3)ccc21 [LC350189]
Dose up to which no significant toxicity was found (rat): 12.5 mg/kg
Allergic reaction (healthy subjects [5]; SAD and MAD): no allergic reaction
Renal toxicity according to the NGAL test (healthy subjects [5]; SAD and MAD): no signals of renal toxicity
Tolerability (healthy subjects [5]; single and multiple oral administrations, dose range 10–800 mg): well tolerated
Inhibition of XO enzyme activity (XO enzyme): comparable to febuxostat
Metabolic stability (liver microsome): metabolically stable
Change in Cmean,24 of serum uric acid from baseline (healthy subjects [2]; MAD 800 mg once daily for 7 days, fasted, Day 7, mean (SD), n=6): −91.2%
Amount of uric acid excreted in the urine relative to baseline (healthy subjects [2]; after multiple administrations): one-third to one-tenth of the baseline level
Maximum percentage decrease from baseline in Cmean,24 for SUA (healthy subjects [2]; after multiple administrations of LC350189): 91.2%
Increase of Cmean,24 of xanthine (healthy subjects [2]; after multiple administrations, day 7): three-to eight-fold
Emax (maximum percentage decrease in Cmean,24 of SUA) (XO; Emax model, day 7, MAD, 95% CI 94.8%–105.4%): 100.1%
Inhibition of XO activity (XO; multiple doses at 100 mg, AUC at steady state close to EAUC50): ~50%
Emax (XO; read-out: Inhibition of XO based on the Emax model): ~100%
Metabolic stability (CYP isoenzymes): metabolically stable
Dose up to which no significant toxicity was found (dog): 200 mg/kg
Change in Cmean,24 of serum uric acid from baseline (healthy subjects [6]; SAD single oral 200 mg, fasting): −22.9%
Change in Cmean,24 of serum uric acid from baseline (healthy subjects [6]; SAD single oral 600 mg, fasted): −31.7%
Increase of Cmean,24 of xanthine (healthy subjects [6]; after a single dose): two- to seven-fold
Reduction of SUA (SUA): sufficiently reduced SUA
Geometric mean ratio (90% CI) of AUClast with and without food ([7]; 200 mg single dose): 0.973 (0.837–1.131)
Geometric mean ratio (90% CI) of Cmax, fed vs fasting ([7]; 200 mg single dose): 0.624 (0.485–0.802)
Decrease of Cmax by food [7, 8]: 38%
Delay of absorption by food [7, 8]: ~ 2 hours
Time up to which plasma concentrations were detected ([7]; SAD low-dose groups (10 mg, 25 mg, 50 mg), LLOQ 5 ng/mL): up to 48 hours
half-life ([7]; male, human, plasma, oral, t1/2, overall, approximate): ~10 h

— PMC4560520 (Drug Design, Development and Therapy, 2015)
